ChEMBL document CHEMBL1122233, “Antihypertensive 9-substituted 1-oxa-4,9-diazaspiro[5.5]undecan-3-ones” (J Med Chem, 1983)

What was measured:
Rattus norvegicus [1] = test: (§1) Percentage fall in systolic blood pressure after 3 hours at 12.5 mg/kg given perorally; type: functional, Artery; conditions: route oral
In short: (§2)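 Male Okamoto-Aoki SHR, four per group, with a concurrent vehicle control group. Oral dosing in water (0.1 mL/10 g) on two consecutive mornings. After the day-2 dose, rats were restrained in a 30 °C chamber. Tail-cuff systolic pressure was taken at 1-4 h from four traces per rat. Result is % decrease versus control mean, by 1-tailed t test, p ≤ 0.05.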

Rattus norvegicus [2] = test: (§3) Percentage fall in systolic blood pressure after 4 hours at 50 mg/kg given perorally; type: functional, Artery; conditions: route oral; in short: as §2
Rattus norvegicus [3] = test: (§4) Percentage fall in systolic blood pressure after 3 hours at 50 mg/kg given perorally; type: functional, Artery; conditions: route oral; in short: as §2
Rattus norvegicus [4] = test: (§5) Percentage fall in systolic blood pressure after 2 hours at 50 mg/kg given perorally; type: functional, Artery; conditions: route oral; in short: as §2
Rattus norvegicus [5] = test: (§6) Percentage fall in systolic blood pressure after 4 hours at 12.5 mg/kg given perorally; type: functional, Artery; conditions: route oral; in short: as §2
Rattus norvegicus [6] = test: Percentage fall in systolic blood pressure after 2 hours at 12.5 mg/kg given perorally; type: functional, Artery; conditions: route oral; in short: as §2
Rattus norvegicus [7] = test: (§7) Percentage fall in systolic blood pressure after 1 hr at 12.5 mg/kg given perorally; type: functional, Artery; conditions: route oral; in short: as §2
Rattus norvegicus [8] = test: (§8) Percentage fall in systolic blood pressure after 1 hr at 50 mg/kg given perorally; type: functional, Artery; conditions: route oral; in short: as §2
Rattus norvegicus [9] = test: as §4; type: functional, organism-based; set-up: dose 50 mg/kg; conditions: Artery; in short: as §2
Rattus norvegicus [10] = test: as §7; type: functional, organism-based; set-up: dose 12.5 mg/kg; conditions: Artery
In short: (§9)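 Male Okamoto-Aoki spontaneously hypertensive rats, trained, in groups of four matched for mean systolic pressure; five treated groups and one vehicle control run concurrently. Oral dosing in water (solution or suspension, 0.1 mL/10 g) on two consecutive mornings. On day 2, rats were restrained at 30.0 ± 1.0 °C and tail-cuff systolic pressure recorded at 1–4 h; percent fall versus control, 1-tail t test, p ≤ 0.05.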

Rattus norvegicus [11] = test: Percentage fall in systolic blood pressure after 3 hr at 12.5 mg/kg given perorally; type: functional, organism-based; set-up: dose 12.5 mg/kg; conditions: Artery; in short: as §9
Rattus norvegicus [12] = test: Percentage fall in systolic blood pressure after 2 hr at 12.5 mg/kg given perorally; type: functional, organism-based; set-up: dose 12.5 mg/kg; conditions: Artery; in short: as §9
Rattus norvegicus [13] = test: (§10) Percentage fall in systolic blood pressure after 4 hr at 12.5 mg/kg given perorally; type: functional, organism-based; set-up: dose 12.5 mg/kg; conditions: Artery; in short: as §9
Rattus norvegicus [14] = test: as §5; type: functional, organism-based; set-up: dose 50 mg/kg; conditions: Artery; in short: as §2
Rattus norvegicus [15] = test: as §3; type: functional, organism-based; set-up: dose 50 mg/kg; conditions: Artery; in short: as §9
Rattus norvegicus [16] = test: as §8; type: functional, organism-based; set-up: dose 50 mg/kg; conditions: Artery; in short: as §9
Rattus norvegicus [17] = test: Percentage fall in systolic blood pressure after 1 hr at 25 mg/kg given perorally; type: functional, Artery; conditions: route oral; in short: as §9
Rattus norvegicus [18] = test: Percentage fall in systolic blood pressure after 2 hours at 25 mg/kg given perorally; type: functional, Artery; conditions: route oral; in short: as §9
Rattus norvegicus [19] = test: Percentage fall in systolic blood pressure after 4 hours at 25 mg/kg given perorally; type: functional, Artery; conditions: route oral; in short: as §9
Rattus norvegicus [20] = test: as §3; type: functional, organism-based; set-up: dose 50 mg/kg; conditions: Artery; in short: as §2; remark: listed apart in the source
Rattus norvegicus [21] = test: as §10; type: functional, Artery; conditions: route oral; in short: as §9
Rattus norvegicus [22] = test: Percentage fall in systolic blood pressure after 2 hr at 25 mg/kg given perorally; type: functional, Artery; conditions: route oral; in short: as §9
Rattus norvegicus [23] = test: Percentage fall in systolic blood pressure after 3 hr at 25 mg/kg given perorally; type: functional, Artery; conditions: route oral; in short: as §9
Rattus norvegicus [24] = test: Percentage fall in systolic blood pressure after 4 hr at 25 mg/kg given perorally; type: functional, Artery; conditions: route oral; in short: as §9
Rattus norvegicus [25] = test: as §1; type: functional, organism-based; set-up: dose 12.5 mg/kg; conditions: Artery; in short: as §2
Rattus norvegicus [26] = test: as §6; type: functional, organism-based; set-up: dose 12.5 mg/kg; conditions: Artery; in short: as §2
Rattus norvegicus [27] = test: Percentage fall in systolic blood pressure after 3 hours at 25 mg/kg given perorally; type: functional, Artery; conditions: route oral; in short: as §9

## CCCN1CC2(CCN(CCc3c[nH]c4ccccc34)CC2)OCC1=O
Rattus norvegicus [1]
  Decrease in SBP: 24%
Rattus norvegicus [2]
  Decrease in SBP: 39%
Rattus norvegicus [3]
  Decrease in SBP: 22%
Rattus norvegicus [4]
  Decrease in SBP: 22%
Rattus norvegicus [5]
  Decrease in SBP: 16%
Rattus norvegicus [6]
  Decrease in SBP: 26%
Rattus norvegicus [7]
  Decrease in SBP: 18%
Rattus norvegicus [8]
  Decrease in SBP: 47%

## NCC1CCN(CCc2c[nH]c3ccccc23)CC1
Rattus norvegicus [2]
  Decrease in SBP: 20%
Rattus norvegicus [4]
  Decrease in SBP: 24%
Rattus norvegicus [9]
  Decrease in SBP: Not significant
Rattus norvegicus [8]
  Decrease in SBP: 20%

## O=C1COC2(CCN(CCc3ccc(Cl)cc3)CC2)CN1
Rattus norvegicus [10]
  Decrease in SBP: Not significant
Rattus norvegicus [11]
  Decrease in SBP: Not significant
Rattus norvegicus [12]
  Decrease in SBP: Not significant
Rattus norvegicus [13]
  Decrease in SBP: Not significant

## O=C1COC2(CCN(CC(O)c3ccccc3)CC2)CN1 (configuration not stated)
Rattus norvegicus [14]
  Decrease in SBP: Not significant
Rattus norvegicus [15]
  Decrease in SBP: Not significant
Rattus norvegicus [9]
  Decrease in SBP: Not significant
Rattus norvegicus [16]
  Decrease in SBP: Not significant

## O=C1COC2(CCN(CCC(=O)c3ccc(F)cc3)CC2)CN1
Rattus norvegicus [17]
  Decrease in SBP: 27%
Rattus norvegicus [18]
  Decrease in SBP: 24%
Rattus norvegicus [19]
  Decrease in SBP: 20%

## COC1(CNC(C)=O)CCN(CCc2c[nH]c3ccccc23)CC1
Rattus norvegicus [14]
  Decrease in SBP: Not significant
Rattus norvegicus [20]
  Decrease in SBP: Not significant
Rattus norvegicus [9]
  Decrease in SBP: Not significant
Rattus norvegicus [8]
  Decrease in SBP: 17%

## CC1OC2(CCN(CCc3c[nH]c4ccccc34)CC2)CN(C)C1=O (configuration not stated)
Rattus norvegicus [14]
  Decrease in SBP: Not significant
Rattus norvegicus [20]
  Decrease in SBP: Not significant
Rattus norvegicus [9]
  Decrease in SBP: Not significant
Rattus norvegicus [8]
  Decrease in SBP: 32%

## CC(=O)NCC1CCN(CCc2c[nH]c3ccccc23)CC1
Rattus norvegicus [2]
  Decrease in SBP: 26%
Rattus norvegicus [3]
  Decrease in SBP: 15%
Rattus norvegicus [4]
  Decrease in SBP: 26%
Rattus norvegicus [8]
  Decrease in SBP: 30%

## CCC(=O)NCC1CCN(CCc2c[nH]c3ccccc23)CC1
Rattus norvegicus [3]
  Decrease in SBP: 15%
Rattus norvegicus [4]
  Decrease in SBP: 23%
Rattus norvegicus [20]
  Decrease in SBP: Not significant
Rattus norvegicus [8]
  Decrease in SBP: 23%

## CCC1OC2(CCN(CCc3c[nH]c4ccccc34)CC2)CNC1=O (configuration not stated)
Rattus norvegicus [3]
  Decrease in SBP: 15%
Rattus norvegicus [4]
  Decrease in SBP: 23%
Rattus norvegicus [20]
  Decrease in SBP: Not significant
Rattus norvegicus [8]
  Decrease in SBP: 26%

## O=C(NCC1CCN(CCc2c[nH]c3ccccc23)CC1)c1ccccc1
Rattus norvegicus [2]
  Decrease in SBP: 32%
Rattus norvegicus [3]
  Decrease in SBP: 30%
Rattus norvegicus [4]
  Decrease in SBP: 27%
Rattus norvegicus [16]
  Decrease in SBP: Not significant

## COc1ccc(CCN2CCC3(CC2)CNC(=O)CO3)cc1OC
Rattus norvegicus [14]
  Decrease in SBP: Not significant
Rattus norvegicus [20]
  Decrease in SBP: Not significant
Rattus norvegicus [9]
  Decrease in SBP: Not significant
Rattus norvegicus [16]
  Decrease in SBP: Not significant

## O=C1COC2(CCN(CCCC(=O)c3ccc(F)cc3)CC2)CN1
Rattus norvegicus [21]
  Decrease in SBP: 18%
Rattus norvegicus [17]
  Decrease in SBP: 50%
Rattus norvegicus [10]
  Decrease in SBP: Not significant
Rattus norvegicus [22]
  Decrease in SBP: 33%
Rattus norvegicus [23]
  Decrease in SBP: 29%
Rattus norvegicus [11]
  Decrease in SBP: Not significant
Rattus norvegicus [24]
  Decrease in SBP: 30%
Rattus norvegicus [12]
  Decrease in SBP: Not significant

## O=C1COC2(CCN(CCc3ccc(F)cc3)CC2)CN1
Rattus norvegicus [10]
  Decrease in SBP: Not significant
Rattus norvegicus [11]
  Decrease in SBP: Not significant
Rattus norvegicus [12]
  Decrease in SBP: Not significant
Rattus norvegicus [13]
  Decrease in SBP: Not significant

## CCC1NC(=O)COC12CCN(CCc1c[nH]c3ccccc13)CC2 (configuration not stated)
Rattus norvegicus [2]
  Decrease in SBP: 43%
Rattus norvegicus [3]
  Decrease in SBP: 41%
Rattus norvegicus [4]
  Decrease in SBP: 54%
Rattus norvegicus [25]
  Decrease in SBP: Not significant
Rattus norvegicus [6]
  Decrease in SBP: 25%
Rattus norvegicus [7]
  Decrease in SBP: 21%
Rattus norvegicus [26]
  Decrease in SBP: Not significant
Rattus norvegicus [8]
  Decrease in SBP: 40%

## CN1CC2(CCN(CC(O)C3COc4ccccc4O3)CC2)OCC1=O (stereo in doubt; 60)
Rattus norvegicus [17]
  Decrease in SBP: 41%
Rattus norvegicus [22]; 25 mg/kg
  Decrease in SBP: 33%
Rattus norvegicus [23]; 25 mg/kg
  Decrease in SBP: 17%

## O=C1COC2(CCN(CCc3c[nH]c4ccccc34)CC2)CN1c1cccc(F)c1
Rattus norvegicus [17]
  Decrease in SBP: 29%
Rattus norvegicus [18]
  Decrease in SBP: 31%
Rattus norvegicus [27]
  Decrease in SBP: 22%
Rattus norvegicus [19]
  Decrease in SBP: 18%

## COc1ccc(CCN2CCC3(CC2)CNC(=O)CO3)cc1
Rattus norvegicus [10]
  Decrease in SBP: Not significant
Rattus norvegicus [11]
  Decrease in SBP: Not significant
Rattus norvegicus [12]
  Decrease in SBP: Not significant
Rattus norvegicus [13]
  Decrease in SBP: Not significant
